# Reference: ChEMBL document CHEMBL1149768, “Novel Pd(II) complexes of 1-N-substituted 3-phenyl-2-pyrazoline derivatives and evaluation of antiamoebic activity” (Eur J Med Chem, 2008)
# System: Entamoeba histolytica
# Assay: Antiamoebic activity against Entamoeba histolytica HM1 IMSS after 72 hrs by serial dilution method
# Type: functional, organism-based
# How it was run: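 Compounds were dissolved in DMSO and diluted in medium to 1 mg/mL, then to 0.1 mg/mL, with two-fold serial dilutions in microplate wells. Metronidazole was the standard. Each well got 1.7 × 10⁴ trophozoites, was gassed with N₂ and held at 37 °C for 72 h. Plates were methanol-fixed, eosin-stained and solubilised in 0.1 N NaOH, and OD was read at 490 nm. IC50 came from linear regression of % inhibition versus log dose.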
row,Structure (SMILES),IC50
1,CC1CN(C(N)=S)N=C1c1ccccc1 (stereo not given),10.3 µM
2,Cc1ccccc1NC(=S)N1CC(C)C(c2ccccc2)=N1 (stereo not given),4.57 µM
3,CC1CN(C(=S)NCc2ccccc2Cl)N=C1c1ccccc1 (stereo not given),4.62 µM
4,CC1CN(C(=S)N2CCN(c3ccccc3)CC2)N=C1c1ccccc1 (stereo not given),8.69 µM
5,CC1CN(C(=S)NC2CCCC2)N=C1c1ccccc1 (stereo not given),8.75 µM
6,CC1CN(C(=S)NC2CCCCC2)N=C1c1ccccc1 (stereo not given),6.63 µM
7,CC1CN(C(=S)NC2CCCCCCC2)N=C1c1ccccc1 (stereo not given),2.32 µM

# Further lines, results first:
row,IC50,Structure (SMILES)
1,9.13 µM,CC(C)CNC(=S)N1CC(C)C(c2ccccc2)=N1 (stereo not given)
2,15.2 µM,CC(C)NC(=S)N1CC(C)C(c2ccccc2)=N1 (stereo not given)
3,4.32 µM,CCCCNC(=S)N1CC(C)C(c2ccccc2)=N1 (stereo not given)
